Experimental data taken from ChEMBL document CHEMBL1134346, “Labeling and evaluation of N-[11C]methylated quinoline-2-carboxamides as potential radioligands for visualization of peripheral benzodiazepine receptors” (J Med Chem, 2001).

Key:
Rattus norvegicus [1] = organism: Rattus norvegicus; assay: Tissue (plasma) distribution in Albino male CD rats after 5 minutes expressed as percent of injected dose per gram of organ.; assay type: ADME, organism-based; settings: in vivo
How it was run: (§1)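 Male albino CD rats (225-250 g) received the 11C-labelled radioligand in saline by tail-vein injection. Three rats per time point were decapitated under light ether anaesthesia at 5, 15, 30, 60 or 90 min. Blood was collected heparinized and plasma separated by centrifugation. The pituitary was dissected from the brain. Lung, liver (three-lobe pieces) and right deltoid muscle were sampled, washed in cold saline, gamma-counted and weighed. Results are %I.D./g.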

Rattus norvegicus [2] = organism: Rattus norvegicus; assay: Tissue (plasma) distribution in Albino male CD rats after 30 minutes expressed as percent of injected dose per gram of organ.; assay type: ADME, organism-based; settings: in vivo, 0.5 h; how it was run: as §1
Rattus norvegicus [3] = organism: Rattus norvegicus; assay: Tissue (kidney) distribution in Albino male CD rats after 90 minutes expressed as percent of injected dose per gram of organ.; assay type: ADME, organism-based; settings: in vivo, 1.5 h
How it was run: (§2)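 Radioligand given in saline into tail vein of male albino CD rats (225-250 g); 100-200 µCi per animal, 1-2 Ci/µmol at injection depending on radioligand. Three rats per time point were decapitated under light ether anaesthesia. Blood, plasma, brain regions and washed organs were weighed and gamma-counted. Uptake is %I.D./g tissue, mean ± SD.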

[4] = target: Translocator protein (Rattus norvegicus) (UniProt P16257); assay: Tissue (liver) concentration of radioactivity at 30 min post-injection into Albino male CD rats after pretreatment with cold PK 11195.; assay type: functional, tissue-based
How it was run: (§3)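 Separate groups of five rats received tail-vein PK 11195 (1.4-1.6 mg; 5 mg/kg) in 30 µL DMSO:EtOH 1:1, or vehicle alone, immediately before iv radioligand (90-170 µCi in saline, 0.9-1 Ci/µmol). Rats were decapitated at 30 min and tissues gamma-counted; values are %I.D./g.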

Rattus norvegicus [5] = organism: Rattus norvegicus; assay: Tissue (testicle) distribution in Albino male CD rats after 15 minutes expressed as percent of injected dose per gram of organ.; assay type: ADME, organism-based; settings: in vivo, 0.25 h; how it was run: as §1
Rattus norvegicus [6] = organism: Rattus norvegicus; assay: Tissue (pituitary) distribution in Albino male CD rats after 60 minutes expressed as percent of injected dose per gram of organ.; assay type: ADME, organism-based, Pituitary gland; settings: in vivo, 1 h; how it was run: as §1
Rattus norvegicus [7] = organism: Rattus norvegicus; assay: Tissue (lung) distribution in Albino male CD rats after 5 minutes expressed as percent of injected dose per gram of organ.; assay type: ADME, organism-based; settings: in vivo; how it was run: as §1
Rattus norvegicus [8] = organism: Rattus norvegicus; assay: Tissue (muscle) distribution in Albino male CD rats after 90 minutes expressed as percent of injected dose per gram of organ.; assay type: ADME, organism-based; settings: in vivo, 1.5 h; how it was run: as §1
Rattus norvegicus [9] = organism: Rattus norvegicus; assay: Tissue (spleen) concentration of radioactivity at 30 min post-injection into Albino male CD rats with vehicle.; assay type: ADME, organism-based; settings: in vivo, 0.5 h
How it was run: (§4)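 Blocking study in male albino CD rats, five per group. Immediately before the 11C radioligand (in saline, i.v. tail vein), rats received 30 µL tail-vein PK 11195 (5 mg/kg; 1.4-1.6 mg) in DMSO:EtOH 1:1, or vehicle. Rats were decapitated at 30 min. Tissues were dissected, washed, gamma-counted and weighed as in the biodistribution study. Results are %I.D./g.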

Rattus norvegicus [10] = organism: Rattus norvegicus; assay: Tissue (liver) distribution in Albino male CD rats after 30 minutes expressed as percent of injected dose per gram of organ.; assay type: ADME, organism-based; settings: in vivo, 0.5 h; how it was run: as §1
Rattus norvegicus [11] = organism: Rattus norvegicus; assay: Tissue (intestine) distribution in Albino male CD rats after 60 minutes expressed as percent of injected dose per gram of organ.; assay type: ADME, organism-based; settings: in vivo, 1 h; how it was run: as §2
[12] = target: Translocator protein (Rattus norvegicus) (UniProt P16257); assay: Tissue (heart) concentration of radioactivity at 30 min post-injection into Albino male CD rats after pretreatment with cold PK 11195.; assay type: functional; how it was run: as §3
Rattus norvegicus [13] = organism: Rattus norvegicus; assay: Tissue (adrenal gland) distribution in Albino male CD rats after 30 minutes expressed as percent of injected dose per gram of organ.; assay type: ADME, organism-based; settings: in vivo, 0.5 h; how it was run: as §2
Rattus norvegicus [14] = organism: Rattus norvegicus; assay: Tissue (intestine) distribution in Albino male CD rats after 15 minutes expressed as percent of injected dose per gram of organ.; assay type: ADME, organism-based; settings: in vivo, 0.25 h; how it was run: as §2
Rattus norvegicus [15] = organism: Rattus norvegicus; assay: Tissue (cortex) distribution in Albino male CD rats after 90 minutes expressed as percent of injected dose per gram of organ.; assay type: ADME, organism-based; settings: in vivo, 1.5 h; how it was run: as §2
[16] = target: Translocator protein (Rattus norvegicus) (UniProt P16257); assay: Tissue (adrenal gland) concentration of radioactivity at 30 min post-injection into Albino male CD rats after pretreatment with cold PK 11195.; assay type: functional, tissue-based; how it was run: as §3
Rattus norvegicus [17] = organism: Rattus norvegicus; assay: Tissue (liver) distribution in Albino male CD rats after 60 minutes expressed as percent of injected dose per gram of organ.; assay type: ADME, organism-based; settings: in vivo, 1 h; how it was run: as §1
[18] = target: Translocator protein (Rattus norvegicus) (UniProt P16257); assay: Tissue (spleen) concentration of radioactivity at 30 min post-injection into Albino male CD rats after pretreatment with cold PK 11195.; assay type: functional, tissue-based; how it was run: as §4
Rattus norvegicus [19] = organism: Rattus norvegicus; assay: Tissue (lung) distribution in Albino male CD rats after 60 minutes expressed as percent of injected dose per gram of organ.; assay type: ADME, organism-based; settings: in vivo, 1 h; how it was run: as §1
Rattus norvegicus [20] = organism: Rattus norvegicus; assay: Tissue (cortex) distribution in Albino male CD rats after 5 minutes expressed as percent of injected dose per gram of organ.; assay type: ADME, organism-based; settings: in vivo; how it was run: as §2
Rattus norvegicus [21] = organism: Rattus norvegicus; assay: Tissue (lung) concentration of radioactivity at 30 min post-injection into Albino male CD rats with vehicle.; assay type: ADME, organism-based; settings: in vivo, 0.5 h; how it was run: as §4
[22] = target: Translocator protein (Rattus norvegicus) (UniProt P16257); assay: Tissue (pituitary) concentration of radioactivity at 30 min post-injection into Albino male CD rats after pretreatment with cold PK 11195.; assay type: functional, tissue-based; settings: Pituitary gland; how it was run: as §4
Rattus norvegicus [23] = organism: Rattus norvegicus; assay: Tissue (muscle) distribution in Albino male CD rats after 5 minutes expressed as percent of injected dose per gram of organ.; assay type: ADME, organism-based; settings: in vivo; how it was run: as §1
Rattus norvegicus [24] = organism: Rattus norvegicus; assay: Tissue (pituitary) distribution in Albino male CD rats after 30 minutes expressed as percent of injected dose per gram of organ.; assay type: ADME, organism-based, Pituitary gland; settings: in vivo, 0.5 h; how it was run: as §1
Rattus norvegicus [25] = organism: Rattus norvegicus; assay: Tissue (cortex) distribution in Albino male CD rats after 60 minutes expressed as percent of injected dose per gram of organ.; assay type: ADME, organism-based; settings: in vivo, 1 h; how it was run: as §2
Rattus norvegicus [26] = organism: Rattus norvegicus; assay: Tissue (liver) distribution in Albino male CD rats after 90 minutes expressed as percent of injected dose per gram of organ.; assay type: ADME, organism-based; settings: in vivo, 1.5 h; how it was run: as §1
Rattus norvegicus [27] = organism: Rattus norvegicus; assay: Tissue (intestine) distribution in Albino male CD rats after 30 minutes expressed as percent of injected dose per gram of organ.; assay type: ADME, organism-based; settings: in vivo, 0.5 h; how it was run: as §2
Rattus norvegicus [28] = organism: Rattus norvegicus; assay: Tissue (blood) distribution in Albino male CD rats after 90 minutes expressed as percent of injected dose per gram of organ.; assay type: ADME, organism-based; settings: in vivo, 1.5 h; how it was run: as §2
Rattus norvegicus [29] = organism: Rattus norvegicus; assay: Tissue (intestine) distribution in Albino male CD rats after 90 minutes expressed as percent of injected dose per gram of organ.; assay type: ADME, organism-based; settings: in vivo, 1.5 h; how it was run: as §2
Rattus norvegicus [30] = organism: Rattus norvegicus; assay: Tissue (lung) distribution in Albino male CD rats after 30 minutes expressed as percent of injected dose per gram of organ.; assay type: ADME, organism-based; settings: in vivo, 0.5 h; how it was run: as §1
Rattus norvegicus [31] = organism: Rattus norvegicus; assay: Tissue (adrenal gland) distribution in Albino male CD rats after 15 minutes expressed as percent of injected dose per gram of organ.; assay type: ADME, organism-based; settings: in vivo, 0.25 h; how it was run: as §2
Rattus norvegicus [32] = organism: Rattus norvegicus; assay: Tissue (muscle) distribution in Albino male CD rats after 60 minutes expressed as percent of injected dose per gram of organ.; assay type: ADME, organism-based; settings: in vivo, 1 h; how it was run: as §1
Rattus norvegicus [33] = organism: Rattus norvegicus; assay: Tissue (kidney) distribution in Albino male CD rats after 60 minutes expressed as percent of injected dose per gram of organ.; assay type: ADME, organism-based; settings: in vivo, 1 h; how it was run: as §2
[34] = target: Translocator protein (Rattus norvegicus) (UniProt P16257); assay: Tissue (blood) concentration of radioactivity at 30 min post-injection into Albino male CD rats after pretreatment with cold PK 11195.; assay type: functional, tissue-based; how it was run: as §3
[35] = target: Translocator protein (Rattus norvegicus) (UniProt P16257); assay: Tissue (muscle) concentration of radioactivity at 30 min post-injection into Albino male CD rats after pretreatment with cold PK 11195.; assay type: functional; how it was run: as §4
Rattus norvegicus [36] = organism: Rattus norvegicus; assay: Tissue (liver) concentration of radioactivity at 30 min post-injection into Albino male CD rats with vehicle.; assay type: ADME, organism-based; settings: in vivo, 0.5 h; how it was run: as §3
Rattus norvegicus [37] = organism: Rattus norvegicus; assay: Tissue (testicle) distribution in Albino male CD rats after 30 minutes expressed as percent of injected dose per gram of organ.; assay type: ADME, organism-based; settings: in vivo, 0.5 h; how it was run: as §1
Rattus norvegicus [38] = organism: Rattus norvegicus; assay: Tissue (muscle) concentration of radioactivity at 30 min post-injection into Albino male CD rats with vehicle.; assay type: ADME, organism-based; settings: in vivo, 0.5 h; how it was run: as §4
Rattus norvegicus [39] = organism: Rattus norvegicus; assay: Tissue (spleen) distribution in Albino male CD rats after 30 minutes expressed as percent of injected dose per gram of organ.; assay type: ADME, organism-based; settings: in vivo, 0.5 h; how it was run: as §1
Rattus norvegicus [40] = organism: Rattus norvegicus; assay: Tissue (plasma) distribution in Albino male CD rats after 15 minutes expressed as percent of injected dose per gram of organ.; assay type: ADME, organism-based; settings: in vivo, 0.25 h; how it was run: as §1

Sequence of Translocator protein (Rattus norvegicus) (P16257 whole entry, looked up): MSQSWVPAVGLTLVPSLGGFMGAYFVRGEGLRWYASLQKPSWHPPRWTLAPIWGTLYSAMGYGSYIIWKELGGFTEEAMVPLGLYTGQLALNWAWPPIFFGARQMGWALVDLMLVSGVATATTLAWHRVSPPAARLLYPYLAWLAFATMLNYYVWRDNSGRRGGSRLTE

SMILES: CCC(C)N(C)C(=O)c1nc2ccccc2c(-c2ccccc2F)c1C (stereo not given)
- I.D./g (Rattus norvegicus [1]): 0.11%
- I.D./g (Rattus norvegicus [2]): 0.06%
- I.D./g (Rattus norvegicus [3]): 0.46%
- I.D./g [4]: < 0.45%
- I.D./g (Rattus norvegicus [5]): 0.09%
- I.D./g (Rattus norvegicus [6]): 0.14%
- I.D./g (Rattus norvegicus [7]): 2.37%
- I.D./g (Rattus norvegicus [8]): 0.08%
- I.D./g (Rattus norvegicus [9]): 0.28%
- I.D./g (Rattus norvegicus [10]): 0.55%
- I.D./g (Rattus norvegicus [11]): 0.25%
- I.D./g [12]: < 0.11%
- I.D./g (Rattus norvegicus [13]): 2.78%
- I.D./g (Rattus norvegicus [14]): 0.37%
- I.D./g (Rattus norvegicus [15]): 0.06%
- I.D./g [16]: < 0.78%
- I.D./g (Rattus norvegicus [17]): 0.45%
- I.D./g [18]: < 0.09%
- I.D./g (Rattus norvegicus [19]): 1.77%
- I.D./g (Rattus norvegicus [20]): 0.1%
- I.D./g (Rattus norvegicus [21]): 0.56%
- I.D./g [22]: > 0.06%
- I.D./g (Rattus norvegicus [23]): 0.06%
- I.D./g (Rattus norvegicus [24]): 0.12%
- I.D./g (Rattus norvegicus [25]): 0.07%
- I.D./g (Rattus norvegicus [26]): 0.39%
- I.D./g (Rattus norvegicus [27]): 0.31%
- I.D./g (Rattus norvegicus [28]): 0.05%
- I.D./g (Rattus norvegicus [29]): 0.24%
- I.D./g (Rattus norvegicus [30]): 2.09%
- I.D./g (Rattus norvegicus [31]): 2.53%
- I.D./g (Rattus norvegicus [32]): 0.07%
- I.D./g (Rattus norvegicus [33]): 0.51%
- I.D./g [34]: > 0.04%
- I.D./g [35]: < 0.03%
- I.D./g (Rattus norvegicus [36]): 0.35%
- I.D./g (Rattus norvegicus [37]): 0.09%
- I.D./g (Rattus norvegicus [38]): 0.05%
- I.D./g (Rattus norvegicus [39]): 0.77%
- I.D./g (Rattus norvegicus [40]): 0.09%
